The record followed here is ChEMBL document CHEMBL1143599, “Design, synthesis, and antiviral activity of adenosine 5'-phosphonate analogues as chain terminators against hepatitis C virus” (J Med Chem, 2005).

As usually defined, the Km is the concentration of substrate that gives half-maximal velocity. What is called Vmax is the top rate of the reaction or transport when substrate is in excess.

What all share (format): functional
Data set [1] relates to Nc1ncnc2c1ncn2[C@@H]1O[C@H](COP(=O)(O)OP(=O)(O)OP(=O)(O)O)[C@@H](O)[C@H]1O. Description: Steady-state kinetic constant for Hepatitis C Virus NS5BRdRp. To be noted: Hepacivirus hominis. In short, it runs like this:
(§1)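 HCV NS5B, C-terminal His-tag with 21-residue truncation, 1 µM. Template 5′-AAAAAAAUGC-3′ and [5′-33P]GpC primer each at 20 µM. Buffer 50 mM HEPES pH 7.3, 10 mM DTT, 5 mM MgCl2; 15 min at 30 °C. Substrate varied from Km/2 to 10Km; EDTA quench, denaturing urea-PAGE. Initial velocities fitted to Michaelis-Menten for Km and Vmax; efficiency taken as Vmax/Km.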

Data set [2] has the same test system. Kind of data set: Incorporation efficiency for Hepatitis C Virus NS5BRdRp. To be noted: Hepacivirus hominis. In short, it runs like this: as §1
In data set [3] the target is RNA-directed RNA polymerase (Hepacivirus hominis) (UniProt O39930). Description: Ratio of steady state kinetic constant and incorporation efficiency for Hepatitis C Virus NS5BRdRp. The method in brief: as §1

Regarding “RNA-directed RNA polymerase (Hepacivirus hominis), O39930”, the Km in data set [1] stood at 133 µM. Also, the maximal velocity (Vmax) in data set [2] was determined as 0.23 µM/min.

On to `Nc1ncnc2c1ncn2[C@@H]1O[C@H](COP(=O)(O)OP(=O)(O)OP(=O)(O)O)[C@@H](O)[C@H]1O`, for which the Ratio in data set [3] was determined as 0.0017.

Turning to `Nc1ncnc2c1ncn2[C@@H]1O[C@H](CCP(=O)(O)OP(=O)(O)OP(=O)(O)O)[C@@H](O)[C@H]1O`, the Ratio in data set [3] worked out at 0.00019.

In the case of `Nc1ncnc2c1ncn2[C@@H]1O[C@H](OCP(=O)(O)OP(=O)(O)OP(=O)(O)O)[C@@H](O)[C@H]1O`, the Ratio in data set [3] was 1.2e-05.
